An excerpt weighted towards active compounds, which were near 1.5% of everything screened.
Apaf-1 inh – inhibitors of human Apaf-1 apoptosome, primary screen, biochemical, DEVD-Rh110 fluorescence, uHTS. Apoptotic protease-activating factor 1 (Homo sapiens), O14727. reconstituted apoptosome caspase-3 activity. inhibition, % at 20 µM. 330,000 compounds, 0.71% hits; active = inhibition of at least 40% at 20 µM
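Assay system: Apoptosome proteins | Medium: pH 7.5 Hepes buffer with CHAPS, BSA, DTT | Also added: Cytochrome c and DEVD-Rh110 substrate | Times: 30 min plus 50 min, RT | Detection: Rhodamine 110 fluorescence at Ex 480/Em 540 nm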
PREPL inh – PREPL enzyme inhibitors, primary screen, biochemical, fluorescence polarization | inhibition, % at 5.96 µM | 320,000 compounds, 0.68% hits | recombinant PREPL, fluorescence polarization activity-based probe; in the data active = inhibition above about 43%
UBC13 polyUb – UBC13 polyubiquitin chain formation inhibitors, primary screen, biochemical, TR-FRET, uHTS. inhibition, % at 20 µM. 330,000 compounds, 0.47% hits. AID 485273, 2010; in the data active = inhibition above about 45%, passing the limit was not always enough
Target sequence (P61088 whole entry, looked up): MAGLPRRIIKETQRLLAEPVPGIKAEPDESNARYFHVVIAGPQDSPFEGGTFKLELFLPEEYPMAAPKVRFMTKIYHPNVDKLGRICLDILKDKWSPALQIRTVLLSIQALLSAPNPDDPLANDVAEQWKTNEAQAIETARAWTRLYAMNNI
UCH37 DUB inh – inhibitors of human UCH37 deubiquitinase, primary screen, biochemical, Ub-AMC cleavage, fluorescence | purified proteasome/UCH37 | inhibition, % (test concentration not listed) | 330,000 compounds, 0.33% hits | AID 588478, 2011;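 active = mean inhibition over replicate wells above about 20%, limit read from the data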
Target sequence (Q9Y5K5 whole entry, looked up): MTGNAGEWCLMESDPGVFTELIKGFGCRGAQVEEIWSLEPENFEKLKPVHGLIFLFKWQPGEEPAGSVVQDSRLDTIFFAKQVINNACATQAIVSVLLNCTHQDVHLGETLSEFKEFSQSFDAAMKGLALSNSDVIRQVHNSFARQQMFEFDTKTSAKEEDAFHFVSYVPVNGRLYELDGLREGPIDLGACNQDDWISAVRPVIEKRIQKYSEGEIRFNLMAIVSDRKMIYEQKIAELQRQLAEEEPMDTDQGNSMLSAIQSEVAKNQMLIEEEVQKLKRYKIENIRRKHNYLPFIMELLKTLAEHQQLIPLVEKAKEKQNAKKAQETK
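Test system – human UCH37 enzyme supplied as purified proteasome complex · Incubation – 30 min preincubation with enzyme, 25 min cleavage at room temperature · Detection – AMC fluorescence from Ub-AMC cleavage, excitation 355 nm, emission 460 nm · Benchmarks – no-proteasome wells (full inhibition) and compound-free wells (no inhibition)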
Apaf-1 inh conf2 – Apaf-1 inhibitors, single-dose retest, confirmation, biochemical, fluorescence, DEVD-Rh110, 20 µM. shares compounds with Apaf-1 inh. reconstituted apoptosome, caspase-3 DEVD-Rh110 fluorescence. inhibition, % at 20 µM. 1,800 compounds, 25% hits;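 active = mean inhibition of at least 40% at 20 µM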
Rh110 interf inh – Rh110 fluorescence interference by putative Apaf-1 inhibitors, confirmation, artefact control for Apaf-1 inhibitor project, biochemical, 20 µM; shares compounds with Apaf-1 inh; quenched caspase reaction; activation (fluorescence interference), % at 20 µM; 1,800 tested, under 10 active; AID 504615, 2011;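 active = signal rise of 40% or more at 20 µM, treated as a fluorescence artifact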
Apaf1 inh interf – fluorescence interference of Apaf-1 inhibitor hits, dose response, artefact control for Apaf-1 inhibitor project. shares compounds with Apaf-1 inh. fluorescence interference counterscreen, Apaf-1 assay format. IC50, µM. 460 tested, under 10 active; call rule not given here
Of the large screens only hits and unclear results are named; the others gave an inactive call (follow-up assays come after a bar, where shown).

O=C(NN=Cc1cccnc1)c1cccc(NC(=O)c2ccccc2Cl)c1	none (no result: Apaf-1 inh, PREPL inh, UBC13 polyUb)
CCc1ccc(NC(=S)Nc2cccc3cnccc23)cc1	Apaf-1 inh 89 | Apaf-1 inh conf2 43 | Rh110 interf inh inactive | Apaf1 inh interf inactive
Cc1ccc(C(=O)N/N=C/c2ccc(-c3ccccc3[N+](=O)[O-])o2)cn1	Apaf-1 inh 75 (no result: UCH37 DUB inh) | Apaf-1 inh conf2 inactive | Rh110 interf inh inactive
Cc1[nH]n(-c2ccccc2)c(=O)c1-c1ccccc1	none
COc1cc(N)c(Cc2nccc3cc(OC)c(OC)cc23)cc1OC	Apaf-1 inh 47 | Apaf-1 inh conf2 inactive | Rh110 interf inh inactive
CC(=NNC(=O)c1nn(C)c(C)c1Br)c1ccc(NC(=O)c2ccoc2C)cc1	none (no result: Apaf-1 inh, PREPL inh, UBC13 polyUb)
CC1CCC/C(=C\c2ccccc2)C1=NO (stereo not drawn)	none (no result: Apaf-1 inh, PREPL inh, UBC13 polyUb)
C[C@H]1c2cccc(O)c2C(O)=C2C(=O)C3(O)C(O)=C(C(N)=O)C(=O)[C@@H](N(C)C)[C@@H]3[C@@H](O)[C@@H]21 (stereo partly drawn)	none
CC1=NN(c2ccc(Cl)c(C(=O)O)c2)C(=O)C1	none
Cn1cccc1/C=C(/C#N)C(N)=S	none
Cc1ccc(NC(=O)CSc2nnc(C3CC3)n2CC2CCCO2)cc1C (stereo not drawn)	none
COc1cc(C(=O)Oc2ccccc2C=NNC(=O)c2ccc(Cl)cc2Cl)cc(OC)c1OC	none (no result: Apaf-1 inh, PREPL inh, UBC13 polyUb)
C/C(=N/NC(=O)Cc1cc(=O)[nH][nH]1)c1ccc([N+](=O)[O-])cc1	Apaf-1 inh 55 (no result: UCH37 DUB inh) | Apaf-1 inh conf2 inactive | Rh110 interf inh inactive
C[n+]1cccc2c(Br)ccc([O-])c21	Apaf-1 inh 98 | Apaf-1 inh conf2 64 | Rh110 interf inh inactive | Apaf1 inh interf inactive
Cc1ccc(CN2CC(C(=O)N3CCN(S(=O)(=O)c4ccc(C)cc4C)CC3)CC2=O)cc1 (stereo not drawn)	Apaf-1 inh 48 | Apaf-1 inh conf2 inactive | Rh110 interf inh inactive
O=C(Cc1ccccc1Cl)NC1(O)C(=O)c2ccccc2C1=O	Apaf-1 inh 89 (no result: UCH37 DUB inh) | Apaf-1 inh conf2 65 | Rh110 interf inh inactive | Apaf1 inh interf inactive
Nc1ccc2nc(-c3ccccc3)c(-c3ccccc3)nc2c1	Apaf-1 inh 65 (no result: UCH37 DUB inh) | Apaf-1 inh conf2 inactive | Rh110 interf inh inactive
CC12CCC(=O)N1C(C(=O)Nc1ccccc1N1CCCCC1)CS2 (stereo not drawn)	Apaf-1 inh 48 | Apaf-1 inh conf2 inactive | Rh110 interf inh inactive
CCOC(=O)C(=NNc1ncnc2ccccc12)c1ccc(OC)cc1	none (no result: Apaf-1 inh, PREPL inh, UBC13 polyUb)
CC(=NNC(=O)c1ccc(CN2CCOCC2)cc1)c1cccc([N+](=O)[O-])c1	none (no result: Apaf-1 inh, PREPL inh, UBC13 polyUb)
CCOc1cc2c(C#N)c(N3CCCCC3)nc(N)c2c(N)n1	Apaf-1 inh 97 | Apaf-1 inh conf2 inactive | Rh110 interf inh inactive
CCCN(CCC)Cc1c(C(=O)NN=Cc2cccs2)nnn1-c1nonc1N	none (no result: Apaf-1 inh, PREPL inh, UBC13 polyUb)
CCOC(=O)c1c(-c2ccccc2)csc1NC(=O)C1CCCO1 (stereo not drawn)	none
CCOC(=O)C(C(=O)OCC)c1cc(Br)c2noc3c2c1C(=O)c1ccccc1-3	Apaf-1 inh 89 | Apaf-1 inh conf2 74 | Rh110 interf inh inactive | Apaf1 inh interf inactive
Cc1ccc(S(=O)(=O)/N=C2\C(=O)c3ccccc3C([O-])=C2n2cc[n+](CCC(C)C)c2)cc1	Apaf-1 inh 57, UCH37 DUB inh 31 | Apaf-1 inh conf2 68 | Rh110 interf inh inactive | Apaf1 inh interf inactive
COc1cc(Br)cc(C=NNC(=O)Cc2ccc(C(F)(F)F)cc2[N+](=O)[O-])c1O	none (no result: Apaf-1 inh, PREPL inh, UBC13 polyUb)
Cc1ccc(NC(=S)Nc2cccc3cnccc23)c(C)c1	Apaf-1 inh 96 | Apaf-1 inh conf2 inactive | Rh110 interf inh inactive
CCCCCCc1cc2cc(-c3nnc(-c4ccccc4OC)o3)c(=O)oc2cc1O	Apaf-1 inh 62 (no result: UCH37 DUB inh) | Apaf-1 inh conf2 64 | Rh110 interf inh inactive | Apaf1 inh interf inactive
CCOC(=O)c1c(N=CN(C)C)sc(C)c1C	none (no result: Apaf-1 inh, PREPL inh, UBC13 polyUb)
CCC1CCc2sc(C(=O)NCC(c3ccccc3OC)N3CCCC3)cc2C1 (stereo not drawn)	Apaf-1 inh 49 | Apaf-1 inh conf2 inactive | Rh110 interf inh inactive
Cc1cc(C(=O)NN=C2CCCc3ccccc32)c(C)o1	none (no result: Apaf-1 inh, PREPL inh, UBC13 polyUb)

Bioassay records as filed in PubChem BioAssay.
